Measurements from article PMC4409664 (Cell, 2015).

Key:
Type in all cases: binding
human TTR = assay: RBP-TTR coimmunoprecipitation from HeLa conditioned media; conditions: HeLa cotransfected, HA immunoprecipitates
Summary of the method: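 HeLa cells cotransfected with myc-tagged TTR plus wild-type or mutant N-terminal HA-tagged human RBP plasmids. Secreted RBP complexes pulled from conditioned media with anti-HA agarose beads and washed in PBS. Western blot of immunoprecipitates probed first for TTR, then for HA.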

[1] = In vitro retinol titration by fluorescence enhancement; conditions: read-out: Kd for retinol; apo-RBP^HA, PBS, fluorescence ex 330 nm, em 460 nm
Summary of the method: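 Apo RBP-HA was immunopurified from serum-free HeLa conditioned medium, eluted with HA peptide, dialyzed into PBS and checked for homogeneity by gel. Equal amounts of protein (380 nM) were loaded with fresh all-trans retinol (0 to 5 µM) for 1 hr in PBS. Retinol fluorescence enhancement (ex 330, em 460 nm) was read on a microplate reader. Parallel runs used PBS with 0.1% phosphatidylcholine vesicles.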

STRA6 = target: T1, STRA6 (Homo sapiens, UniProt Q9BX79); assay: STRA6-RBP equilibrium and kinetic analysis by ELISA on STRA6+ HEK293T cells; conditions: read-out: Kd for STRA6, apo RBP^HA, 90 min at 37°C
T1 sequence (Q9BX79 1-667): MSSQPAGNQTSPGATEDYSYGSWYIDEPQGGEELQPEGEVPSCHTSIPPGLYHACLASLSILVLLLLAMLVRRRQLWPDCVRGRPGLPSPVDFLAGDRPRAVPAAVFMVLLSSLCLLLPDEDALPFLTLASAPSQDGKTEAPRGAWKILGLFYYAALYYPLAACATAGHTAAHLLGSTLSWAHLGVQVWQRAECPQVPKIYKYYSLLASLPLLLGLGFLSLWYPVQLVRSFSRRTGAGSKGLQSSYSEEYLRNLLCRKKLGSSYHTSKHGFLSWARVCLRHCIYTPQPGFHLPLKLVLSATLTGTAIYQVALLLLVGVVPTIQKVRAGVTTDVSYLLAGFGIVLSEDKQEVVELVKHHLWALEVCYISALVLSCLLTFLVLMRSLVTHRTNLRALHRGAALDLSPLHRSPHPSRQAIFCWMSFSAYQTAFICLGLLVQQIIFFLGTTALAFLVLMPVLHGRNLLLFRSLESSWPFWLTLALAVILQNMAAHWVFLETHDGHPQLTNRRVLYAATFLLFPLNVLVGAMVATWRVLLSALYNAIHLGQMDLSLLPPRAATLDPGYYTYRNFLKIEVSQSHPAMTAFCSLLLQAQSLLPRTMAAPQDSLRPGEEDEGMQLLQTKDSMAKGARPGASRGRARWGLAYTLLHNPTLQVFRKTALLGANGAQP
Summary of the method: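 Cells transfected with STRA6myc or vector were grown on poly-D-lysine. They were incubated 90 min at 37°C with medium containing 0–80 µg/mL apo RBP-HA and 0.5% BSA, washed in ice-cold HBSS, and bound RBP was eluted with 25 mM glycine HBSS pH 3. RBP was quantified by ELISA, with control-cell binding subtracted. Kd came from isotherms and reciprocal plots. TTR affinity was measured by SPR, running a TTR series over captured apo His-RBP.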

serum retinol binding protein [WT]
interaction with human TTR in coimmunoprecipitation (human TTR): interacted strongly
Kd [1]: ~80 nM
Kd (STRA6): 59 nM
